Data from ChEMBL document CHEMBL3297737, “Discovery of the first potent and orally available agonist of the orphan G-protein-coupled receptor 52” (J Med Chem, 2014).
Active and inactive are the calls of the source. The rule behind the calls is not given here.

Key:
[1] = biological target: T1, G-protein coupled receptor 52 (Homo sapiens, UniProt Q9Y2T5); assay: Agonist activity at human GPR52 expressed in CHO cells assessed as cAMP production after 30 mins by Alphascreen assay; type: functional, cell-based
[2] = biological target: T1, G-protein coupled receptor 52; assay: Agonist activity at human GPR52 expressed in CHO cells assessed as cAMP production after 30 mins by Alphascreen assay relative to N-(2-Hydroxyethyl)-3-{2-[3-(trifluoromethyl)benzyl]-1-benzofuran-4-yl}benzamide; type: functional, cell-based
[3] = biological target: Glutamate [NMDA] receptor (Homo sapiens) (UniProt Q05586+Q12879+Q13224+O15399+O60391+Q14957+Q8TCU5); assay: Agonist activity at NMDA receptor (unknown origin)
[4] = biological target: D(2) dopamine receptor (Homo sapiens) (UniProt P14416); assay: Agonist activity at dopamine D2 receptor (unknown origin)
[5] = biological target: D(1A) dopamine receptor (Homo sapiens) (UniProt P21728); assay: Agonist activity at dopamine D1 receptor (unknown origin)
[6] = Cmax in mouse at 1 mg/kg, po administered via cassette dosing; type: ADME, organism-based; set-up: dose 1 mg/kg, route oral; conditions: in vivo
Summary of the method: (§1)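 Mouse cassette dosing at 0.1 mg/kg iv and 1 mg/kg po. Plasma Cmax, AUC0–8h and oral bioavailability determined.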

[7] = Oral bioavailability in mouse at 1 mg/kg administered via cassette dosing; type: ADME, organism-based; conditions: in vivo; summary of the method: as §1
Homo sapiens [8] = organism: Homo sapiens; assay: Agonist activity at AMPA receptor (unknown origin)
Mus musculus [9] = assay: Antipsychotic activity against methamphetamine-induced hyperlocomotion in ICR mouse at 3 mg/kg, po administered 60 mins prior to methamphetamine challenge measured 150 mins post compound challenge; type: functional, organism-based; set-up: dose 3 mg/kg
Summary of the method: (§2)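 Male ICR mice, 7–8 weeks old, each in its own cage. Locomotor activity monitored. Compound given orally (1–30 mg/kg) after 60 min habituation. Methamphetamine 2 mg/kg sc injected 60 min later. Activity counts recorded for 150 min after compound dosing. n = 6–7 per group. Williams test versus vehicle + methamphetamine.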

[10] = biological target: D(1A) dopamine receptor (Homo sapiens) (UniProt P21728); assay: Agonist activity at human dopamine D1 receptor expressed in CHO cells; type: cell-based
Summary of the method: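 cAMP production measured in CHO cells expressing human dopamine D1 receptor (DRD1). Mean ± SD, n = 4.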

Mus musculus [11] = assay: Toxicity in ICR mouse assessed as cataleptogenic effect at 100 mg/kg, po after 1 to 2 hrs; type: organism-based; set-up: dose 100 mg/kg, route oral; conditions: in vivo
Summary of the method: (§3)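 Male ICR mice, 6–7 weeks old, dosed orally (10–100 mg/kg). Tested 1 and 2 h post-dose by placing forepaws on a steel bar, hind legs on the surface. Time holding immobile posture recorded, capped at 30 s. Three trials averaged per mouse. n = 6 per group. Williams test versus vehicle.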

Mus musculus [12] = assay: Antipsychotic activity against methamphetamine-induced hyperlocomotion in po dosed ICR mouse administered 60 mins prior to methamphetamine challenge measured 150 mins post compound challenge; type: functional, organism-based; summary of the method: as §2
[13] = Ratio of AUC from brain to plasma in mouse at 30 mg/kg, po; type: ADME, organism-based; set-up: dose 30 mg/kg, route oral; conditions: read-out: Ratio AUC
Summary of the method: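 Brain/plasma AUC ratio determined in mice after oral administration of 30 mg/kg.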

Homo sapiens [14] = organism: Homo sapiens; assay: Agonist activity at 5HT2 receptor (unknown origin)
[15] = AUC (0 to 8 hrs) in mouse at 1 mg/kg, po administered via cassette dosing; type: ADME, organism-based; set-up: time < 8 hr, dose 1 mg/kg, route oral; conditions: plasma; summary of the method: as §1
Mus musculus [16] = assay: Toxicity in ICR mouse assessed as extrapyramidal side effects at 100 mg/kg, po after 1 to 2 hrs; type: organism-based; set-up: dose 100 mg/kg, route oral; conditions: in vivo; summary of the method: as §3
[17] = biological target: T1, G-protein coupled receptor 52; assay: Agonist activity at GPR52 (unknown origin)
[18] = biological target: T1, G-protein coupled receptor 52; assay: Agonist activity at GPR52 (unknown origin) relative to control
[19] = biological target: T1, G-protein coupled receptor 52; assay: Agonist activity at human GPR52 expressed in CHO cells assessed as cAMP production at 10 uM after 30 mins by Alphascreen assay; type: functional, cell-based

T1 sequence (Q9Y2T5 whole entry): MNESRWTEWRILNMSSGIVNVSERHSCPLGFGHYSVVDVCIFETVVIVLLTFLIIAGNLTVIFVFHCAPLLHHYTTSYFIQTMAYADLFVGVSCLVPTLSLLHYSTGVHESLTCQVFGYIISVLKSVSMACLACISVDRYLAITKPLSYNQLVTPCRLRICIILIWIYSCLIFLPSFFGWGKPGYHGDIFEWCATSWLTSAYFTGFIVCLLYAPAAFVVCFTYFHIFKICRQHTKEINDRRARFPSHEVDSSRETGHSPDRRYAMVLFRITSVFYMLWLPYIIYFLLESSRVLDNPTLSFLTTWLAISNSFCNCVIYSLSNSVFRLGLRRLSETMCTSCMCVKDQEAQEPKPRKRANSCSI
Chain of D(1A) dopamine receptor (Homo sapiens) (P21728 whole entry): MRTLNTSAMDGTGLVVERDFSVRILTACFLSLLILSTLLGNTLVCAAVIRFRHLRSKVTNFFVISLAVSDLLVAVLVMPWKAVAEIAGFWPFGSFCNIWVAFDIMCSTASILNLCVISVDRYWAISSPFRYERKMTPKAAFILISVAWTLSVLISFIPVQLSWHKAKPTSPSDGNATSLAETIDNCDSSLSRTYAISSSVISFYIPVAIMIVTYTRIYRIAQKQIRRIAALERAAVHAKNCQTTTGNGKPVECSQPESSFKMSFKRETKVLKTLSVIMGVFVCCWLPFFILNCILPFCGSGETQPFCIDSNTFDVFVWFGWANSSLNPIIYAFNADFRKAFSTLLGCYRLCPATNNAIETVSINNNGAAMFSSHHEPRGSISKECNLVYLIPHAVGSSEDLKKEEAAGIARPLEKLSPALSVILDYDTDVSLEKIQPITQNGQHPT
Chain of D(2) dopamine receptor (Homo sapiens) (P14416 whole entry): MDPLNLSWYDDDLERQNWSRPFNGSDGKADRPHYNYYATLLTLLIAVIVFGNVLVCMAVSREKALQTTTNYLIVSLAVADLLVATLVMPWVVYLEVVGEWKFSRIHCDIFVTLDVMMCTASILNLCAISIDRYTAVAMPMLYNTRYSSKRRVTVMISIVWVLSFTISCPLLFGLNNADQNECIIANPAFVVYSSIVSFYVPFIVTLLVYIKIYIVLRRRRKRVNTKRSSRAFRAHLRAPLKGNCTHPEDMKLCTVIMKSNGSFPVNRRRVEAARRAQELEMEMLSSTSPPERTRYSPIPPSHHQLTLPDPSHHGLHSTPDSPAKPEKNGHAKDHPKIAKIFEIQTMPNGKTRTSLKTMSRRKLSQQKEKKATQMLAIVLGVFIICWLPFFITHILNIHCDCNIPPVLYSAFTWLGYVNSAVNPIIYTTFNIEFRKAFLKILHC

Structure (SMILES) | EC50 [1] | Emax [2] | also measured
O=C(NCCO)c1cccc(-c2cccc3c2OC(Cc2cccc(C(F)(F)F)c2)C3)c1 (racemic) | 209 nM | 56.1% | 
COCCNC(=O)c1cccc(-c2cccc3cc(Cc4cc(F)cc(Cl)c4)sc23)c1 | 29.5 nM | 79.8% | Activity [3]: inactive; Activity [4]: inactive; Activity [5]: inactive; Cmax [6]: 108 ng/mL; bioavailability [7]: 73%; Activity (Homo sapiens [8]): inactive; Activity (Mus musculus [9]): Active; Activity [10]: inactive; Activity (Mus musculus [11]): Non-toxic; Activity (Mus musculus [12]): Dose-dependent effect; Kp [13]: 0.94; Activity (Homo sapiens [14]): inactive; AUC(0-t) at 8 h [15]: 614 ng·h/mL; Activity (Mus musculus [16]): Non-toxic
O=C(NCCO)c1cccc(-c2cccc(OCCc3cccc(C(F)(F)F)c3)n2)c1 |  |  | EC50 [17]: 646 nM; Emax [18]: 73.1%
NC(=O)CNC(=O)c1cccc(-c2ccc(F)c3cc(Cc4cccc(C(F)(F)F)c4)sc23)c1 | 83.2 nM | 107% | 
O=C(NCCO)c1cccc(-c2cccc3c2CC(Cc2cccc(C(F)(F)F)c2)O3)c1 (racemic) | 646 nM | 45.9% | 
O=C(NCCO)c1cccc(-c2cccc(OCCc3cc(F)cc(Cl)c3)n2)c1 |  |  | EC50 [17]: 347 nM; Emax [18]: 79%
Cc1c(Cc2cccc(C(F)(F)F)c2)oc2c(-c3cccc(C(=O)NCCO)c3)cccc12 | 81.3 nM | 71.5% | 
O=C(NCCO)c1cccc(-c2cccc3nn(Cc4cccc(C(F)(F)F)c4)cc23)c1 | 38.9 nM | 79.1% | 
O=C(NCCO)c1cccc(-c2cccc3cc(Cc4cccc(C(F)(F)F)c4)oc23)c1 | 34.7 nM | 74.8% | 
O=C(NCCO)c1cccc(-c2cccc3oc(Cc4cccc(C(F)(F)F)c4)cc23)c1 | 28.2 nM | 85.7% | 
COc1ccc(-c2ccnc(NCCc3ccc(OC)c(OC)c3)n2)cc1 | > 10000 nM |  | Activity [19]: 33%
COCCNC(=O)c1cccc(-c2cccc3cc(Cc4cccc(C(F)(F)F)c4)sc23)c1 | 42.7 nM | 85% | 
O=C(NCCO)c1cccc(-c2cccc3sc(Cc4cccc(C(F)(F)F)c4)cc23)c1 | 38 nM | 68.6% | 
NC(=O)CNC(=O)c1cccc(-c2cccc3cc(Cc4cccc(C(F)(F)F)c4)sc23)c1 | 55 nM | 102% | 
O=C(NCCO)c1cccc(-c2cccc3cc(Cc4cccc(C(F)(F)F)c4)sc23)c1 | 37.2 nM | 79.6% | 
Cc1c(Cc2cccc(C(F)(F)F)c2)oc2cccc(-c3cccc(C(=O)NCCO)c3)c12 | > 10000 nM |  | Activity [19]: 20%
O=C(NCCO)c1cccc(-c2cccc3cn(Cc4cccc(C(F)(F)F)c4)nc23)c1 | 64.6 nM | 69.7% | 
